ChEMBL document CHEMBL4699631, “Antimalarial and anti-inflammatory activities of new chloroquine and primaquine hybrids: Targeting the blockade of malaria parasite transmission” (Bioorg Med Chem, 2020)
The source made the active and inactive calls. The calls are words filed in the database; no cut-off is given here.

What was measured:
[1] = tested on: Plasmodium falciparum; assay: Antimalarial activity against Plasmodium falciparum CQR (W2 clone) infected in human erythrocyte assessed as reduction in parasite growth incubated for 48 hrs by SYBR assay; format: functional, organism-based
Method in brief: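 W2 parasites cultured in A+ human erythrocytes in RPMI 1640 with ALBUMAX II, candle jar, 37 °C. Rings synchronized with sorbitol, then exposed to serial dilutions at 0.5% parasitemia and 2% hematocrit for 48 h at 37 °C. Lysis buffer with SYBR Safe, 30 min in the dark, fluorescence read at ex 485 nm. IC50 from sigmoid curve fit against drug-free control.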

[2] = Cytotoxicity against monkey BGM cells assessed as reduction in cell viability incubated for 24 hrs by neutral red dye based assay; conditions: chlorocebus aethiops, read-out: MDL50
Method in brief: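 BGM monkey kidney cells grown in RPMI 1640 with 10% heat-inactivated fetal serum and gentamicin, 5% CO2, 37 °C. Cells allowed to adhere for 24 h, then exposed to compounds at 1000–1 μg/mL for 24 h. Neutral red uptake for 3 h, formaldehyde/CaCl2 fix, alcohol-acetic acid elution, absorbance at 540 nm. Viability taken as percent of untreated cells after background subtraction. MLD50 derived from this.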

[3] = Selectivity index, ratio of MDL50 for monkey BGM cells to IC50 for Plasmodium falciparum CQR (W2 clone) infected in human Erythrocyte; format: toxicity
Method in brief: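 SI calculated as MLD50 in BGM cells (neutral red, 24 h) divided by IC50 against P. falciparum W2 (SYBR, 48 h).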

[4] = tested on: Plasmodium berghei; assay: Antimalarial activity against Plasmodium berghei NK65 infected in mouse assessed as parasite growth at 25 mg/kg, po administered for 3 days and measured on day 5 Giemsa staining based assay relative to control; format: functional; conditions: time 5 day
Method in brief: (§1)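 P. berghei NK65 kept by weekly blood passage in mice. Mice inoculated i.p. with 1×10^6 infected erythrocytes, randomized after about 24 h into groups of five. Oral dosing once daily for three days, vehicle 3% DMSO in RPMI. Test compounds given at 25 mg/kg, CQ control at 20 mg/kg. Parasitemia read on Giemsa-stained thin smears on days 5 and 7 and expressed relative to untreated mice.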

[5] = tested on: Plasmodium berghei; assay: Antimalarial activity against Plasmodium berghei NK65 infected in mouse assessed as parasite growth at 25 mg/kg, po administered for 3 days and measured on day 7 Giemsa staining based assay; format: functional; conditions: time 7 day; method in brief: as §1
[6] = Cytotoxicty against mouse J774.A1 cells assessed as cell viability at 12.5 uM incubated for 24 hrs by resazurin dye based assay (reference value: 100 %); conditions: read-out: Activity
Method in brief: (§2)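 J774A.1 macrophages grown in DMEM with 10% FBS and 0.1% gentamycin, seeded at 1×10^5 cells/well. Exposed to compounds at 0, 12.5, 25, 50 or 100 μM for 24 h. Resazurin (10 μg/ml) added for 3 h, then fluorescence read. Run in triplicate. Viability given as percent of 0.2% DMSO-treated cells.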

[7] = Cytotoxicty against mouse J774.A1 cells assessed as cell viability at 25 uM incubated for 24 hrs by resazurin dye based assay (reference value: 100 %); conditions: read-out: Activity; method in brief: as §2
[8] = Cytotoxicty against mouse J774.A1 cells assessed as cell viability at 50 uM incubated for 24 hrs by resazurin dye based assay (reference value: 100 %); conditions: read-out: Activity; method in brief: as §2
[9] = Cytotoxicty against mouse J774.A1 cells assessed as cell viability at 100 uM incubated for 24 hrs by resazurin dye based assay (reference value: 100 %); conditions: read-out: Activity; method in brief: as §2
[10] = tested on: J774.A1; assay: Inhibition of LPS-induced TNFalpha production in mouse J774.A1 cells incubated for 24 hrs by ELISA; format: functional, cell-based; conditions: dose microM 0.5-25, time 24.0 hrs
Method in brief: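 J774A.1 cells seeded at 2×10^6 cells/well. Pretreated with vehicle, dexamethasone 1 μM, or compounds at 0.5–25 μM. Stimulated with LPS 100 ng/ml for 24 h. Supernatants stored at −20 °C, then TNFα measured by sandwich ELISA in pg/mL. Triplicate, mean ± SEM.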

[11] = tested on: Plasmodium berghei; assay: Antimalarial activity against Plasmodium berghei NK65 infected in mouse assessed as increase in mouse survival rate at 25 mg/kg, po administered for 3 days and observed for 7 days; format: functional, organism-based; conditions: time 7.0 day
[12] = tested on: J774.A1; assay: Inhibition of LPS-induced NO production in mouse J774.A1 cells incubated for 24 hrs by Griess reagent based assay; format: functional, cell-based; conditions: dose microM 0.5-25, time 24.0 hrs
Method in brief: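 Compounds made as 10 mM DMSO stocks and diluted in medium. J774A.1 cells pre-incubated with compounds at 25 μM for screening, or 0.5–25 μM for dose-response, with dexamethasone 1 μM or 0.2% DMSO as controls. Stimulated with LPS 37.5 ng/ml plus IFNγ 25 U/ml for 24 h at 37 °C, 5% CO2. Supernatant nitrite measured by Griess at 540 nm. Triplicate, mean ± SEM.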

[13] = tested on: Plasmodium berghei; assay: Antimalarial activity against Plasmodium berghei NK65 infected in mouse assessed as parasite growth at 20 mg/kg, po administered for 3 days and measured on day 5 Giemsa staining based assay relative to control; format: functional; conditions: time 5 day; method in brief: as §1
[14] = tested on: Plasmodium berghei; assay: Antimalarial activity against Plasmodium berghei NK65 infected in mouse assessed as parasite growth at 20 mg/kg, po administered for 3 days and measured on day 7 Giemsa staining based assay relative to control; format: functional; conditions: time 7 day; method in brief: as §1
[15] = tested on: Plasmodium berghei; assay: Antimalarial activity against Plasmodium berghei NK65 infected in mouse assessed as increase in mouse survival at 20 mg/kg, po administered for 3 days and observed for 7 days; format: functional, organism-based; conditions: time 7.0 day

SMILES | IC50 [1] [µM] | CC50 at 24 h [2] [µM] | selectivity ratio [3] | viability at 24 h, 12.5 µM [6] [%] | viability at 24 h, 25 µM [7] [%] | viability at 24 h, 50 µM [8] [%] | viability at 24 h, 100 µM [9] [%] | further results
CC(=O)Nc1ccc(C)cc1C(=O)C(=O)NCCNc1ccnc2cc(Cl)ccc12 | 0.49 | > 84 | > 170 |  |  |  |  | 
COc1cc(NC(C)CCCNC(=O)C(=O)c2ccccc2NC(C)=O)c2ncccc2c1 (stereo unspecified) | 26.8 |  |  |  |  |  |  | 
COc1cc(NC(C)CCCNC(=O)C(F)(F)c2cc(Br)ccc2NC(C)=O)c2ncccc2c1 (stereo unspecified) | 3.5 | > 1820 | > 520 |  |  |  |  | 
CC(=O)Nc1ccccc1C(=O)C(=O)NCCCCNc1ccnc2cc(Cl)ccc12 | 0.18 | 124 | > 700 | 98.4 | 100 | 83.4 | 10.1 | Activity [4]: 0%; Activity [5]: 2%; inhibition [10]: inactive
CC(=O)Nc1ccccc1C(=O)C(=O)NCCCNc1ccnc2cc(Cl)ccc12 | 0.2 | 91.7 | > 400 | 100 | 100 | 89.1 | 67.6 | Activity [4]: 0%; Activity [5]: 15%; Activity [11]: Active
CC(=O)Nc1ccccc1C(=O)C(=O)NCCNc1ccnc2cc(Cl)ccc12 | 0.71 | 261 | > 300 |  |  |  |  | 
CC(=O)Nc1ccccc1C(F)(F)C(=O)NCCCCNc1ccnc2cc(Cl)ccc12 | 2.7 | 140 | > 50 | 100 | 100 | 83.7 | 10.4 | 
CC(=O)Nc1ccc(Cl)cc1C(=O)C(=O)NCCNc1ccnc2cc(Cl)ccc12 | 0.52 | 152 | 292 |  |  |  |  | 
CC(=O)Nc1ccc(Br)cc1C(=O)C(=O)NCCCNc1ccnc2cc(Cl)ccc12 | 0.38 | 103 | 270 |  |  |  |  | 
CC(=O)Nc1ccc(Cl)cc1C(=O)C(=O)NCCCCNc1ccnc2cc(Cl)ccc12 | 3.18 | 91.1 | 29 |  |  |  |  | 
COc1cc(NC(C)CCCNC(=O)C(F)(F)c2ccccc2NC(C)=O)c2ncccc2c1 (stereo unspecified) | 25.5 | 113 | 4 |  |  |  |  | 
COc1cc(NC(C)CCCNC(=O)C(=O)c2cc(Br)ccc2NC(C)=O)c2ncccc2c1 (stereo unspecified) | 2.5 | 309 | > 100 | 100 | 100 | 75.5 | 75.8 | 
CC(=O)Nc1ccccc1C(F)(F)C(=O)NCCCNc1ccnc2cc(Cl)ccc12 | 0.4 | 99 | > 250 | 100 | 100 | 91.5 | 33.3 | 
CC(=O)Nc1ccc(Cl)cc1C(F)(F)C(=O)NCCCNc1ccnc2cc(Cl)ccc12 | 0.5 | 654 | > 1300 | 100 | 95.5 | 87.5 | 10.4 | inhibition [12]: Dose-dependent effect; inhibition [10]: Dose-dependent effect
CC(=O)Nc1ccc(Cl)cc1C(=O)C(=O)NCCCNc1ccnc2cc(Cl)ccc12 | 0.12 | 30.9 | 258 | 100 | 100 | 82.7 | 10.7 | Activity [4]: 0%; Activity [5]: 0%; Activity [11]: Active; inhibition [12]: Dose-dependent effect; inhibition [10]: Dose-dependent effect
COc1cc(NC(C)CCCNC(=O)C(=O)c2cc(C)ccc2NC(C)=O)c2ncccc2c1 (stereo unspecified) | 25.3 | > 2160 | > 80 |  |  |  |  | 
COc1cc(NC(C)CCCNC(=O)C(=O)c2cc(Cl)ccc2NC(C)=O)c2ncccc2c1 (stereo unspecified) | 7.7 | 164 | > 20 | 100 | 100 | 77.6 | 54.6 | 
CCN(CC)CCCC(C)Nc1ccnc2cc(Cl)ccc12 (stereo unspecified) [CHLOROQUINE] |  | 457 |  |  |  |  |  | Activity [13]: 99%; Activity [14]: 99%; Activity [15]: Active
CC(=O)Nc1ccc(C)cc1C(=O)C(=O)NCCCNc1ccnc2cc(Cl)ccc12 | 0.22 |  |  |  |  |  |  | 
COc1cc(NC(C)CCCNC(=O)C(F)(F)c2cc(C)ccc2NC(C)=O)c2ncccc2c1 (stereo unspecified) | 20.7 |  |  |  |  |  |  | 
CC(=O)Nc1ccc(C)cc1C(=O)C(=O)NCCCCNc1ccnc2cc(Cl)ccc12 | 0.84 |  |  |  |  |  |  | 
